Source: ChEMBL document CHEMBL3244358, “Conformational analogues of antihypertensive agents related to guanethidine” (J Med Chem, 1977)
Activity calls are given as the source filed them. No cut-off for these calls is given here.

Legend:
[1] = organism: Cavia porcellus; test: Antagonist activity at adrenergic receptor in guinea pig vas deferens assessed as inhibition of electrically-induced release of norepinephrine at 1 x 10^-4 M measured every 10 mins; type: tissue-based
[2] = organism: Cavia porcellus; test: Equipotent molar ratio, ratio of compound ID50 to guanethidine ID50 for adrenergic receptor in guinea pig vas deferens assessed as inhibition of electrically-induced release of norepinephrine
[3] = organism: Cavia porcellus; test: Antagonist activity at adrenergic receptor in guinea pig vas deferens assessed as inhibition of electrically-induced release of norepinephrine measured every 10 mins; type: tissue-based
Outline: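 Isolated guinea pig vas deferens in Krebs solution, stimulated transmurally for 15 s every 4 min at 25-35 shocks/s, 0.1 ms pulses, supramaximal 110-120 V. Salts were dissolved in distilled water, with a fresh preparation for each drug. Responses were read at 10-min intervals. ID50, the bath concentration giving 50% inhibition, came from dose-response curves of at least three concentrations, as free base.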

Structure (SMILES): N=C(N)NC1Cc2ccccc2C1
- inhibition [1]: inactive

Structure (SMILES): N=C(N)NCCc1cccc2ccccc12
- EPMR [2]: 6
- ID50 [3]: 1.2 ×10⁻⁵ M

Structure (SMILES): N=C(N)NCCc1ccc2ccccc2c1
- EPMR [2]: 2.5
- ID50 [3]: 5 µM

Structure (SMILES): N=C(N)N[C@H]1C[C@H]1c1ccccc1 (relative stereo)
- inhibition [1]: inactive

Structure (SMILES): N=C(N)NCCN1CCCCCCC1
- ID50 [3]: 2 µM

Structure (SMILES): N=C(N)NC[C@H]1C[C@H]1c1ccccc1 (relative stereo)
- EPMR [2]: 4.55
- ID50 [3]: 9.1 µM

Structure (SMILES): N=C(N)NC[C@@H]1C[C@H]1c1ccccc1
- EPMR [2]: 3.65
- ID50 [3]: 7.3 µM

Structure (SMILES): N=C(N)NC/C=C/C1CCCCC1
- EPMR [2]: 0.39
- ID50 [3]: 7.7 ×10⁻⁷ M

Structure (SMILES): N=C(N)NCc1cccc2ccccc12
- EPMR [2]: 0.095
- ID50 [3]: 1.9 ×10⁻⁷ M

Structure (SMILES): N=C(N)NCC1Cc2ccccc21 (stereo unspecified)
- EPMR [2]: 1.25
- ID50 [3]: 2.5 µM

Structure (SMILES): N=C(N)N[C@@H]1C[C@H]1c1ccccc1
- EPMR [2]: 2.52
- ID50 [3]: 5.05 µM

Structure (SMILES): COc1ccc2c(c1)CCC2NC(=N)N (stereo unspecified)
- inhibition [1]: inactive

Structure (SMILES): N=C(N)NC1CCc2ccc([N+](=O)[O-])cc21 (stereo unspecified)
- EPMR [2]: 10
- ID50 [3]: 2 ×10⁻⁵ M

Structure (SMILES): N=C(N)NC1CCc2ccccc21 (stereo unspecified)
- EPMR [2]: 2.9
- ID50 [3]: 5.8 µM

Structure (SMILES): N=C(N)NC/C=C\C1CCCCC1
- EPMR [2]: 0.049
- ID50 [3]: 9.8 ×10⁻⁸ M
